Drawing on ChEMBL document CHEMBL1157836, “Dibenzocyclooctadiene lignans from Schisandra wilsoniana and their anti-HIV-1 activities” (J Nat Prod, 2010), this text covers EC50, CC50 and selectivity ratio for 12 compounds.

The subject of series [1] is Human immunodeficiency virus 1. Put plainly: Antiviral activity against HIV1 infected in human C8166 cells assessed as inhibition of virus-induced cytopathic effect. In kind it is functional, organism-based. To be noted: Human immunodeficiency virus 1, C8166. In outline: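 HIV-1 cytopathic-effect inhibition assay in C8166 cells, giving EC50. AZT served as the positive control. Cytotoxicity was determined in parallel.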

A short description of series [2]: Cytotoxicity against human C8166 cells by MTT assay. In kind it is cell-based. A digest of the protocol: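 C8166 cells were tested by MTT assay alongside the anti-HIV-1 determination, giving CC50. AZT served as the positive control.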
For orientation: Formazan colour is commonly taken as a measure of viable cells.

The nature of series [3]: Therapeutic index, ratio of CC50 for C8166 cells to EC50 for HIV1. In kind it is cell-based. To be noted: human, read-out: TI. A digest of the protocol:
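TI was calculated as CC50 over EC50. CC50 came from the MTT assay on C8166 cells; EC50 came from HIV-1 cytopathic-effect inhibition in C8166 cells, run in parallel.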

Values after ≈ are worked out from the molar mass of the structure shown.

With `COc1c(O)cc2c(c1OC)-c1c(cc(O)c(OC)c1OC)C[C@](C)(O)[C@@H](C)C2` [MARLIGNAN L], the EC50 (as a rule, the midpoint of the concentration-response curve) in series [1] is 1.4 µg/mL (≈ 3.46 µM). In addition, the CC50 (usually the concentration that lowers cell viability or growth by half) in series [2] turned out to be 22.6 µg/mL (≈ 55.9 µM). In series [3], the selectivity ratio worked out at 16.4.
The matching figures for `COc1c(O)cc2c(c1O)-c1c(cc(O)c(OC)c1OC)C[C@@H](C)[C@@H](C)C2` [MARLIGNAN A]: 2.6 µg/mL (≈ 6.94 µM), 15.8 µg/mL (≈ 42.2 µM) and 6.
The matching figures for `COc1c(O)cc2c(c1OC)-c1c(cc(O)c(OC)c1OC)C(=O)[C@@H](C)[C@@H](C)C2` [MARLIGNAN H]: 2.6 µg/mL (≈ 6.46 µM), 46.5 µg/mL (≈ 116 µM) and 17.6.
The matching figures for `CCO[C@H]1c2cc(OC)c(OC)c(OC)c2-c2c(cc(OC)c(OC)c2OC)C[C@H](C)[C@@H]1C` [MARLIGNAN J]: 1.9 µg/mL (≈ 4.13 µM), 17.2 µg/mL (≈ 37.3 µM) and 9.3.
In the case of `COc1c(O)cc2c(c1OC)-c1c(cc(O)c(OC)c1OC)[C@H](OC(C)=O)[C@@H](C)[C@@H](C)C2` [MARLIGNAN E], the EC50 in series [1] was found to be 1.6 µg/mL (≈ 3.58 µM). In addition, it took 13.7 µg/mL (≈ 30.7 µM) to reach half-maximal cytotoxicity in series [2] (CC50). For the same compound, the selectivity ratio in series [3] amounted to 8.7.
On to `COc1cc2c(c(O)c1O)-c1c(cc(OC)c(OC)c1O)C[C@@H](C)[C@@H](C)C2` [MARLIGNAN C], for which the EC50 in series [1] came out at 5 µg/mL (≈ 13.4 µM). Further, in series [2], half-maximal cytotoxicity (CC50) was put at 65.6 µg/mL (≈ 175 µM). Further, the selectivity ratio in series [3] was determined as 13.2.
The corresponding values for `COc1cc2c(c(OC)c1OC)-c1c(cc(O)c(OC)c1O)C[C@H](C)[C@@](C)(O)C2` [MARLIGNAN K] are 1.9 µg/mL (≈ 4.7 µM), 14.8 µg/mL (≈ 36.6 µM) and 7.7.
The corresponding values for `COc1c(O)cc2c(c1OC)-c1c(cc(O)c(OC)c1OC)[C@H](OC)[C@@H](C)[C@@H](C)C2` [MARLIGNAN F] are 1.4 µg/mL (≈ 3.35 µM), 21.4 µg/mL (≈ 51.1 µM) and 15.6.
As for `COc1cc2c(c(OC)c1OC)-c1c(cc(OC)c(OC)c1OC)[C@H](OC(C)=O)[C@@H](C)[C@@H](C)C2` [MARLIGNAN I], in series [1], the EC50 was found to be 2.9 µg/mL (≈ 6.11 µM). Further, it took 13.5 µg/mL (≈ 28.4 µM) to reach half-maximal cytotoxicity in series [2] (CC50). Further, the selectivity ratio in series [3] is 4.6.
Take `COc1c(O)cc2c(c1OC)-c1c(cc(O)c(OC)c1OC)[C@H](OC(=O)c1ccccc1)[C@@H](C)[C@@H](C)C2`: the half-maximal effective concentration (EC50) in series [1] is 2.1 µg/mL (≈ 4.13 µM). The midpoint of cytotoxicity in series [2], the CC50, lay at 14.2 µg/mL (≈ 27.9 µM). Further, in series [3], the selectivity ratio stood at 6.7.
The matching figures for `COc1c(O)cc2c(c1OC)-c1c(cc(O)c(OC)c1OC)[C@H](O)[C@@H](C)[C@@H](C)C2` [MARLIGNAN D]: 2.5 µg/mL (≈ 6.18 µM), 14.2 µg/mL (≈ 35.1 µM) and 5.7.
The matching figures for `COc1cc2c(c(O)c1OC)-c1c(cc(O)c(OC)c1O)C[C@@H](C)[C@@H](C)C2` [MARLIGNAN B]: 5.1 µg/mL (≈ 13.6 µM), 43.4 µg/mL (≈ 116 µM) and 8.4.
